Test results published in ChEMBL document CHEMBL1148766, “Design, synthesis, and evaluation of orally active benzimidazoles and benzoxazoles as vascular endothelial growth factor-2 receptor tyrosine kinase inhibitors” (J Med Chem, 2007).

Key:
[1] = target: T1, Vascular endothelial growth factor receptor 2 (Homo sapiens, UniProt P35968); experiment: Inhibition of KDR phosphorylation; assay type: functional
[2] = Clearance in Sprague-Dawley rat at 1 mg/kg, iv; assay type: ADME, organism-based; design: dose 1 mg/kg, route intravenous; settings: in vivo
How it was run: (§1)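 Male Sprague-Dawley rats, n = 3, given 1 mg/kg as a DMSO solution into the femoral vein. Serial jugular-vein blood samples were taken into heparinized tubes over 12-24 h. Parameters were derived by noncompartmental analysis.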

[3] = Volume of distribution at steady state in Sprague-Dawley rat at 1 mg/kg, iv; assay type: ADME, organism-based; design: dose 1 mg/kg, route intravenous; settings: in vivo, read-out: Vdss; how it was run: as §1
[4] = Half life in Sprague-Dawley rat at 1 mg/kg, iv or 10 mg/kg po; assay type: ADME, organism-based; settings: in vivo
How it was run: (§2)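 Male Sprague-Dawley rats were dosed either into the femoral vein at 1 mg/kg in DMSO (n = 3) or by oral gavage at 10 mg/kg as an Ora-Plus suspension, pH 2.0-2.2 with methanesulfonic acid (n = 2). Serial jugular-vein blood was taken into heparinized tubes over 12-24 h. Parameters were derived by noncompartmental analysis.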

[5] = Oral bioavailability in Sprague-Dawley rat at 10 mg/kg, po; assay type: ADME, organism-based; settings: in vivo; how it was run: as §2
[6] = target: T1, Vascular endothelial growth factor receptor 2; experiment: Selectivity for VEGF-stimulated HUVEC cell proliferation over FGF-induced HUVEC cell proliferation; assay type: functional, cell-based
How it was run: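 HUVECs seeded at 3000/well in DMEM with 10% FBS, 22 h, then preincubated 2 h with compound serial dilutions. Stimulated with 50 ng/mL VEGF or 20 ng/mL bFGF for 72 h at 37 °C, 5% CO₂. Cells washed, frozen, then quantified with CyQuant dye. IC50s from four-parameter logistic fit; ratio of FGF over VEGF IC50.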

[7] = Oral bioavailability in Sprague-Dawley rat at 3 mg/kg, po; assay type: ADME, organism-based; settings: in vivo
How it was run: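 Male Sprague-Dawley rats given 3 mg/kg by oral gavage as an Ora-Plus suspension adjusted to pH 2.0-2.2 with methanesulfonic acid. Serial jugular-vein blood was taken into heparinized tubes over 12-24 h. Noncompartmental analysis.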

T1 sequence (P35968 whole entry): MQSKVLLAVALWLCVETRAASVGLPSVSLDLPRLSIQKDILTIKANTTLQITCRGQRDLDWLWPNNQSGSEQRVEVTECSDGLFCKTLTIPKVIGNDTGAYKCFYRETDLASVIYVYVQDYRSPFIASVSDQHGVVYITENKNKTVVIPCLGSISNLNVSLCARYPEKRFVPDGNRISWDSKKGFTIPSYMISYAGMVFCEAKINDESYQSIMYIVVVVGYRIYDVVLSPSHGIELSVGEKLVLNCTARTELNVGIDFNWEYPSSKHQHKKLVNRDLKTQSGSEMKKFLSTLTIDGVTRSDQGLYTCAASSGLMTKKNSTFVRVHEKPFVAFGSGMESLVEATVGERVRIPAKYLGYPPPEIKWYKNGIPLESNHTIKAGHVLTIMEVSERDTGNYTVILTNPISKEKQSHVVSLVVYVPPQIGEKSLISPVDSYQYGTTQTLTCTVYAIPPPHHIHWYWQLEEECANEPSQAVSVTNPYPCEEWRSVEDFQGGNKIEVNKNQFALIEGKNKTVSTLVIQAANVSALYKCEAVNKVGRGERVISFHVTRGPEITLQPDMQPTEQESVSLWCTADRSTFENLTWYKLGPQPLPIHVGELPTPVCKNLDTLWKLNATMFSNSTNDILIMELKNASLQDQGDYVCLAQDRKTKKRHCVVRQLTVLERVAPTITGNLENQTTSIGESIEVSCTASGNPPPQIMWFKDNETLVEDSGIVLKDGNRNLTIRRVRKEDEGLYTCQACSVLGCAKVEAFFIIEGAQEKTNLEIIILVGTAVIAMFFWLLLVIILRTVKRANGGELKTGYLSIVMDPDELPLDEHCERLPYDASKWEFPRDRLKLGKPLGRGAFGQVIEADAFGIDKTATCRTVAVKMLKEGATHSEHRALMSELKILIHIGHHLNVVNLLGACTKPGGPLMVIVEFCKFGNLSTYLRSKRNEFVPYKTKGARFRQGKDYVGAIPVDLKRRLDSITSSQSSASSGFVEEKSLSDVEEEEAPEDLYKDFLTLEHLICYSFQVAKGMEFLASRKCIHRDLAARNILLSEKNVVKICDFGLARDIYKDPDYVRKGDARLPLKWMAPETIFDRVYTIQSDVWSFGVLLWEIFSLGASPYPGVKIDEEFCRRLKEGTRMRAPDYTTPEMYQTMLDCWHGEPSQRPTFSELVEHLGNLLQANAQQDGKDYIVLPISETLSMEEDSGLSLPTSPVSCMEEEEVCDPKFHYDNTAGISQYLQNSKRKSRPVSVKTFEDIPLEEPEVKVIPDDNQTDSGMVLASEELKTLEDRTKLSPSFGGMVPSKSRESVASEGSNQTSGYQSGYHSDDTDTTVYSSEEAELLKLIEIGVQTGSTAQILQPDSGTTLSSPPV

Structure (SMILES)	Ki [1]	also measured
CN1CCN(Cc2cc(Nc3nc4cc(Oc5ccnc6[nH]ccc56)ccc4o3)ccc2Cl)CC1	2 nM	–
FC(F)(F)c1cc(Nc2nc3cc(Oc4ccncc4)ccc3[nH]2)ccc1Cl	160 nM	–
CN1CCN(Cc2cc(Nc3nc4ccc(Oc5ncnc6[nH]ccc56)cc4[nH]3)ccc2Cl)CC1	17 nM	–
CNC(=O)c1cc(Oc2ccc3[nH]c(Nc4cc(OCCN5CCCC5)cc(C(F)(F)F)c4)nc3c2)ccn1	287 nM	–
COc1cc2ncnc(Oc3ccc4[nH]c(Nc5ccc(Cl)cc5)nc4c3)c2cc1OC	8 nM	–
CNC(=O)c1cc(Oc2ccc3oc(Nc4ccc(Cl)cc4)nc3c2)ccn1	12 nM	–
CN1CCN(Cc2cc(Nc3nc4ccc(Oc5ccnc6[nH]ccc56)cc4[nH]3)ccc2Cl)CC1	3 nM	–
FC(F)(F)c1cc(Nc2nc3ccc(Oc4ccnc5[nH]ccc45)cc3[nH]2)ccc1Cl	48 nM	–
CNc1nccc(Oc2ccc3oc(Nc4ccc(Cl)c(CN5CCN(C)CC5)c4)nc3c2)n1	25 nM	–
CN1CCC[C@H]1COc1cc(Nc2nc3cc(Oc4ccnc(C(N)=O)c4)ccc3o2)ccc1Cl	3 nM	–
CNC(=O)c1cc(Oc2ccc3oc(Nc4ccc(Cl)c(CN5CCN(C)CC5)c4)nc3c2)ccn1	4 nM	–
CNc1nccc(Oc2ccc3[nH]c(Nc4ccc(Cl)c(CN5CCN(C)CC5)c4)nc3c2)n1	40 nM	–
COc1cc2nccc(Oc3ccc4oc(Nc5ccc(Cl)c(CN6CCN(C)CC6)c5)nc4c3)c2cc1OC	0.5 nM	clearance [2]: 27.2 mL/min/kg; Vd [3]: 12.1 L/kg; half-life [4]: 5.53 h; bioavailability [5]: 67%; Ratio IC50 [6]: 10
CNc1cc(Oc2ccc3oc(Nc4ccc(Cl)c(CN5CCN(C)CC5)c4)nc3c2)ncn1	20 nM	–
CNC(=O)c1cc(Oc2ccc3oc(Nc4ccc(Cl)c(OC[C@@H]5CCCN5C)c4)nc3c2)ccn1	–	clearance [2]: 56.7 mL/min/kg; Vd [3]: 8.4 L/kg; half-life [4]: 1.8 h; bioavailability [7]: 40%
COc1cc2ncnc(Oc3ccc4oc(Nc5ccc(Cl)c(OC[C@@H]6CCCN6C)c5)nc4c3)c2cc1OC	0.5 nM	clearance [2]: 14.8 mL/min/kg; Vd [3]: 6.88 L/kg; half-life [4]: 6.14 h; bioavailability [5]: 60%; Ratio IC50 [6]: 10
CNC(=O)c1cc(Oc2ccc3oc(Nc4ccc(Cl)c(OCC5CCNCC5)c4)nc3c2)ccn1	3 nM	–
CN1CCCC1COc1cc(Nc2nc3cc(Oc4ccnc5[nH]ccc45)ccc3o2)ccc1Cl (single isomer, unassigned)	1.6 nM	clearance [2]: 20.7 mL/min/kg; Vd [3]: 5.02 L/kg; half-life [4]: 2.87 h; bioavailability [5]: 17%

Structure (SMILES)	Ki [1]	also measured
CNC(=O)c1cc(Oc2ccc3[nH]c(Nc4ccc(C(F)(F)F)c(OCCN(C)C)c4)nc3c2)ccn1	3 nM	–
CN1CCC[C@@H]1COc1cc(Nc2nc3cc(Oc4ccnc5ccccc45)ccc3[nH]2)ccc1C(F)(F)F	1 nM	clearance [2]: 16.7 mL/min/kg; Vd [3]: 5.8 L/kg; half-life [4]: 4.8 h; bioavailability [5]: 24%
CNC(=O)c1cc(Oc2ccc3[nH]c(Nc4ccc(C(F)(F)F)c(OC[C@H]5CCCN5C)c4)nc3c2)ccn1	2 nM	–
CNC(=O)c1cc(Oc2ccc3[nH]c(Nc4ccc(C(F)(F)C(F)(F)F)c(OC[C@H]5CCCN5C)c4)nc3c2)ccn1	9 nM	–
CCN(CC)CCOc1cc(Nc2nc3cc(Oc4ccnc(C(=O)NC)c4)ccc3o2)ccc1Cl	5 nM	–
CSc1nccc(Oc2ccc3[nH]c(Nc4ccc(Cl)c(CN5CCN(C)CC5)c4)nc3c2)n1	128 nM	–
CN1CCN(Cc2cc(Nc3nc4cc(Oc5ccnc6ccccc56)ccc4[nH]3)ccc2Cl)CC1	2 nM	–
CNC(=O)c1cc(Oc2ccc3c(c2)nc(Nc2ccc(Cl)c(CN4CCN(C)CC4)c2)n3C)ccn1	10 nM	–
CN1CCN(Cc2cc(Nc3nc4cc(Oc5ccnc6ccccc56)cc(Cl)c4o3)ccc2Cl)CC1	2 nM	–
COc1cc2nccc(Oc3ccc4[nH]c(Nc5ccc(Cl)c(CN6CCN(C)CC6)c5)nc4c3)c2cc1OC	0.2 nM	–
CNC(=O)c1cc(Oc2ccc3oc(Nc4ccc(Cl)c(OCCN(C)C)c4)nc3c2)ccn1	4 nM	–
CN1CCN(Cc2cc(Nc3nc4cc(Oc5ccnc6ccccc56)ccc4o3)ccc2Cl)CC1	3.6 nM	–
CNC(=O)c1cc(Oc2ccc3[nH]c(Nc4ccc(Cl)c(CN5CCN(C)CC5)c4)nc3c2)ccn1	3.9 nM	–
CNC(=O)c1cc(Oc2ccc3oc(Nc4ccc(Cl)c(CN5CCOCC5)c4)nc3c2)ccn1	4 nM	–
CNC(=O)c1cc(Oc2cc(Cl)c3oc(Nc4ccc(Cl)c(CN5CCN(C)CC5)c4)nc3c2)ccn1	10 nM	–
COc1cc2nccc(Oc3ccc4oc(Nc5ccc(Cl)c(OC[C@@H]6CCCN6C)c5)nc4c3)c2cc1OC	0.5 nM	–
CNC(=O)c1cc(Oc2cc(F)c3oc(Nc4ccc(Cl)c(OC[C@@H]5CCCN5C)c4)nc3c2)ccn1	3 nM	–
